Assays:
Format in all cases: functional, cell-based
A-427 = assay: Inhibitory activity against A427 epithelial Cancer cell line at the concentration 0-30 uM for 48 hr; conditions: Homo sapiens, A-427, 48 h
Procedure, shortened: (§1)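 Human lines from frozen ATCC stocks: A549 in Ham's F-12, T84 in 1:1 F-12/DMEM, MCF-7 and A427 in DMEM, with 10% FBS. Log-phase cells in 24-well plates had medium replaced with drug-containing medium (0–30 μM, serial dilution of ethanol stocks) for 48 h. Coulter counts of cell increase as percent of drug-free controls; IC50 for 50% inhibition; means of eight determinations.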

A549 = assay: Inhibitory activity against A549 epithelial Cancer cell line at the concentration 0-30 uM for 48 hr; conditions: Homo sapiens, A549, 48 h; procedure, shortened: as §1
MCF7 = assay: Inhibitory activity against MCF-7 epithelial Cancer cell line at the concentration 0-30 uM for 48 hr; conditions: Homo sapiens, MCF7, 48 h; procedure, shortened: as §1
OVCAR-3 [1] = assay: Inhibitory activity against OVCAR-3 epithelial Cancer cell line at the concentration 0-30 uM for 48 hr; conditions: Homo sapiens, OVCAR-3, 48 h
Procedure, shortened: (§2)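 OVCAR-3 ovarian adenocarcinoma cells in RPMI 1640 with 20% FBS and 10 μg/mL insulin, in 24-well plates. At log phase, medium was replaced with drug-containing medium (0–30 μM, serial dilution of ethanol stocks) for 48 h. Increase in cell number was counted on a Coulter counter relative to drug-free wells, and IC50 was taken as 50% inhibition.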

T84 = assay: Inhibitory activity against T84 epithelial Cancer cell line at the concentration 0-30 uM for 48 hr; conditions: Homo sapiens, T84, 48 h; procedure, shortened: as §1
OVCAR-3 [2] = assay: Inhibitory activity against OVCAR-3 cell growth; conditions: Homo sapiens; procedure, shortened: as §2

IC50 (A-427)	IC50 (A549)	IC50 (MCF7)	IC50 (OVCAR-3 [1])	IC50 (T84)	IC50 (OVCAR-3 [2])	SMILES
7 µM	8.3 µM	6.5 µM	4 µM	12.2 µM		CCCCCCCCCCCCCCCCOC[C@H](CO[C@H]1O[C@@H](CO)[C@H](O)[C@@H](O)[C@@H]1N)OC
					> 30 µM	CCCCCCCCCCCCCCCCOP(=O)([O-])OCC[N+](C)(C)C [MILTEFOSINE]
24.5 µM	9 µM	17 µM	12 µM	> 30 µM		CCCCCCCCCCCCCCCCOC[C@H](CO[C@H]1O[C@@H](CO)[C@H](O)[C@@H](O)[C@@H]1NC(C)=O)OC
